Experimental data reported in ChEMBL document CHEMBL4152188, “Design, synthesis and biological evaluation of C(4) substituted monobactams as antibacterial agents against multidrug-resistant Gram-negative bacteria” (Eur J Med Chem, 2018).
Values after ≈ are worked out from the molar mass of the structure shown.

How the values were obtained:
Type in all cases: functional
Escherichia coli [1] = assay: Antibacterial activity against extended-spectrum beta-lactamase producing Escherichia coli isolate 212648 after 18 hrs by CLSI broth microdilution method; settings: isolate 212648, 18 h
Escherichia coli [2] = assay: Selectivity index, ratio of MIC for against extended-spectrum beta-lactamase producing Escherichia coli isolate 208687 to MIC for extended-spectrum beta-lactamase producing Escherichia coli isolate 208687 in presence of BPL
Escherichia coli [3] = assay: Antibacterial activity against Escherichia coli isolate 210737 after 18 hrs by CLSI broth microdilution method; settings: isolate 210737, 18 h
Escherichia coli [4] = assay: Antibacterial activity against extended-spectrum beta-lactamase producing Escherichia coli isolate 208687 after 18 hrs by CLSI broth microdilution method; settings: isolate 208687, 18 h
Escherichia coli [5] = assay: Antibacterial activity against extended-spectrum beta-lactamase producing Escherichia coli isolate 208687 after 18 hrs in presence of BPL by CLSI broth microdilution method; settings: isolate 208687, 18 h
Summary of the method: (§1)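 CLSI broth microdilution against clinical isolates (ESBL E. coli, KPC-2 MDR K. pneumoniae, IMP-4 MDR P. aeruginosa; five per species). Iron limitation: Mueller-Hinton broth supplemented with 16 mg/liter 2,2'-bipyridyl to complex iron and induce iron uptake systems. Read-out: MIC.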

Escherichia coli [6] = assay: Antibacterial activity against Escherichia coli isolate 210737 after 18 hrs in presence of BPL by CLSI broth microdilution method; settings: isolate 210737, 18 h; summary of the method: as §1
Escherichia coli [7] = assay: Selectivity index, ratio of MIC for against Escherichia coli isolate 210737 to MIC for Escherichia coli isolate 210737 in presence of BPL
Escherichia coli [8] = assay: Antibacterial activity against extended-spectrum beta-lactamase producing Escherichia coli isolate 212648 after 18 hrs in presence of BPL by CLSI broth microdilution method; settings: isolate 212648, 18 h; summary of the method: as §1
Escherichia coli [9] = assay: Selectivity index, ratio of MIC for against extended-spectrum beta-lactamase producing Escherichia coli isolate 212648 to MIC for extended-spectrum beta-lactamase producing Escherichia coli isolate 212648 in presence of BPL
Escherichia coli [10] = assay: Antibacterial activity against extended-spectrum beta-lactamase producing Escherichia coli isolate 209285 after 18 hrs by CLSI broth microdilution method; settings: isolate 209285, 18 h
Escherichia coli [11] = assay: Antibacterial activity against extended-spectrum beta-lactamase producing Escherichia coli isolate 209285 after 18 hrs in presence of BPL by CLSI broth microdilution method; settings: isolate 209285, 18 h; summary of the method: as §1
Escherichia coli [12] = assay: Selectivity index, ratio of MIC for against extended-spectrum beta-lactamase producing Escherichia coli isolate 209285 to MIC for extended-spectrum beta-lactamase producing Escherichia coli isolate 209285 in presence of BPL
Escherichia coli [13] = assay: Antibacterial activity against extended-spectrum beta-lactamase producing Escherichia coli isolate 106342 after 18 hrs by CLSI broth microdilution method; settings: isolate 106342, 18 h
Escherichia coli [14] = assay: Antibacterial activity against extended-spectrum beta-lactamase producing Escherichia coli isolate 106342 after 18 hrs in presence of BPL by CLSI broth microdilution method; settings: isolate 106342, 18 h; summary of the method: as §1
Escherichia coli [15] = assay: Selectivity index, ratio of MIC for against extended-spectrum beta-lactamase producing Escherichia coli isolate 106342 to MIC for extended-spectrum beta-lactamase producing Escherichia coli isolate 106342 in presence of BPL
Klebsiella pneumoniae [16] = assay: Antibacterial activity against KPC-2 producing Klebsiella pneumoniae isolate 212423 after 18 hrs by CLSI broth microdilution method; settings: isolate 212423, 18 h
Klebsiella pneumoniae [17] = assay: Antibacterial activity against KPC-2 producing Klebsiella pneumoniae isolate 212423 after 18 hrs in presence of BPL by CLSI broth microdilution method; settings: isolate 212423, 18 h; summary of the method: as §1
Klebsiella pneumoniae [18] = assay: Selectivity index, ratio of MIC for against KPC-2 producing Klebsiella pneumoniae isolate 212423 to MIC for against KPC-2 producing Klebsiella pneumoniae isolate 212423 in presence of BPL
Klebsiella pneumoniae [19] = assay: Antibacterial activity against KPC-2 producing Klebsiella pneumoniae isolate 209632 after 18 hrs by CLSI broth microdilution method; settings: isolate 209632, 18 h
Klebsiella pneumoniae [20] = assay: Antibacterial activity against KPC-2 producing Klebsiella pneumoniae isolate 209632 after 18 hrs in presence of BPL by CLSI broth microdilution method; settings: isolate 209632, 18 h; summary of the method: as §1
Klebsiella pneumoniae [21] = assay: Selectivity index, ratio of MIC for against KPC-2 producing Klebsiella pneumoniae isolate 209632 to MIC for against KPC-2 producing Klebsiella pneumoniae isolate 209632 in presence of BPL
Klebsiella pneumoniae [22] = assay: Antibacterial activity against KPC-2 producing Klebsiella pneumoniae isolate 209735 after 18 hrs by CLSI broth microdilution method; settings: isolate 209735, 18 h
Klebsiella pneumoniae [23] = assay: Antibacterial activity against KPC-2 producing Klebsiella pneumoniae isolate 209735 after 18 hrs in presence of BPL by CLSI broth microdilution method; settings: isolate 209735, 18 h; summary of the method: as §1
Klebsiella pneumoniae [24] = assay: Selectivity index, ratio of MIC for against KPC-2 producing Klebsiella pneumoniae isolate 209735 to MIC for against KPC-2 producing Klebsiella pneumoniae isolate 209735 in presence of BPL
Klebsiella pneumoniae [25] = assay: Antibacterial activity against KPC-2 producing Klebsiella pneumoniae isolate 212232 after 18 hrs by CLSI broth microdilution method; settings: isolate 212232, 18 h
Klebsiella pneumoniae [26] = assay: Antibacterial activity against KPC-2 producing Klebsiella pneumoniae isolate 212232 after 18 hrs in presence of BPL by CLSI broth microdilution method; settings: isolate 212232, 18 h; summary of the method: as §1
Klebsiella pneumoniae [27] = assay: Selectivity index, ratio of MIC for against KPC-2 producing Klebsiella pneumoniae isolate 212232 to MIC for against KPC-2 producing Klebsiella pneumoniae isolate 212232 in presence of BPL
Klebsiella pneumoniae [28] = assay: Antibacterial activity against KPC-2 producing Klebsiella pneumoniae isolate 212229 after 18 hrs by CLSI broth microdilution method; settings: isolate 212229, 18 h
Klebsiella pneumoniae [29] = assay: Antibacterial activity against KPC-2 producing Klebsiella pneumoniae isolate 212229 after 18 hrs in presence of BPL by CLSI broth microdilution method; settings: isolate 212229, 18 h; summary of the method: as §1
Klebsiella pneumoniae [30] = assay: Selectivity index, ratio of MIC for against KPC-2 producing Klebsiella pneumoniae isolate 212229 to MIC for against KPC-2 producing Klebsiella pneumoniae isolate 212229 in presence of BPL
Pseudomonas aeruginosa [31] = assay: Antibacterial activity against IMP-4 producing Pseudomonas aeruginosa isolate 212886 after 18 hrs by CLSI broth microdilution method; settings: isolate 212886, 18 h
Pseudomonas aeruginosa [32] = assay: Antibacterial activity against IMP-4 producing Pseudomonas aeruginosa isolate 212886 after 18 hrs in presence of BPL by CLSI broth microdilution method; settings: isolate 212886, 18 h; summary of the method: as §1
Pseudomonas aeruginosa [33] = assay: Selectivity index, ratio of MIC for against IMP-4 producing Pseudomonas aeruginosa isolate 212886 to MIC for against IMP-4 producing Pseudomonas aeruginosa isolate 212886 in presence of BPL
Pseudomonas aeruginosa [34] = assay: Antibacterial activity against IMP-4 producing Pseudomonas aeruginosa isolate 209471 after 18 hrs by CLSI broth microdilution method; settings: isolate 209471, 18 h
Pseudomonas aeruginosa [35] = assay: Antibacterial activity against IMP-4 producing Pseudomonas aeruginosa isolate 209471 after 18 hrs in presence of BPL by CLSI broth microdilution method; settings: isolate 209471, 18 h; summary of the method: as §1
Pseudomonas aeruginosa [36] = assay: Selectivity index, ratio of MIC for against IMP-4 producing Pseudomonas aeruginosa isolate 209471 to MIC for against IMP-4 producing Pseudomonas aeruginosa isolate 209471 in presence of BPL
Pseudomonas aeruginosa [37] = assay: Antibacterial activity against IMP-4 producing Pseudomonas aeruginosa isolate 208247 after 18 hrs by CLSI broth microdilution method; settings: isolate 208247, 18 h
Pseudomonas aeruginosa [38] = assay: Antibacterial activity against IMP-4 producing Pseudomonas aeruginosa isolate 208247 after 18 hrs in presence of BPL by CLSI broth microdilution method; settings: isolate 208247, 18 h; summary of the method: as §1
Pseudomonas aeruginosa [39] = assay: Selectivity index, ratio of MIC for against IMP-4 producing Pseudomonas aeruginosa isolate 208247 to MIC for against IMP-4 producing Pseudomonas aeruginosa isolate 208247 in presence of BPL
Pseudomonas aeruginosa [40] = assay: Antibacterial activity against IMP-4 producing Pseudomonas aeruginosa isolate 209321 after 18 hrs by CLSI broth microdilution method; settings: isolate 209321, 18 h
Pseudomonas aeruginosa [41] = assay: Antibacterial activity against IMP-4 producing Pseudomonas aeruginosa isolate 209321 after 18 hrs in presence of BPL by CLSI broth microdilution method; settings: isolate 209321, 18 h; summary of the method: as §1
Pseudomonas aeruginosa [42] = assay: Selectivity index, ratio of MIC for against IMP-4 producing Pseudomonas aeruginosa isolate 209321 to MIC for against IMP-4 producing Pseudomonas aeruginosa isolate 209321 in presence of BPL
Pseudomonas aeruginosa [43] = assay: Antibacterial activity against IMP-4 producing Pseudomonas aeruginosa isolate 207272 after 18 hrs by CLSI broth microdilution method; settings: isolate 207272, 18 h
Pseudomonas aeruginosa [44] = assay: Antibacterial activity against IMP-4 producing Pseudomonas aeruginosa isolate 207272 after 18 hrs in presence of BPL by CLSI broth microdilution method; settings: isolate 207272, 18 h; summary of the method: as §1
Pseudomonas aeruginosa [45] = assay: Selectivity index, ratio of MIC for against IMP-4 producing Pseudomonas aeruginosa isolate 207272 to MIC for against IMP-4 producing Pseudomonas aeruginosa isolate 207272 in presence of BPL

## Cc1nnc(SC[C@@H]2[C@H](NC(=O)/C(=N\OC(c3cc(=O)c(O)cn3O)C(C)C)c3csc(N)n3)C(=O)N2S(=O)(=O)O)s1 (stereo not given in full)
Escherichia coli [1]
  MIC: 0.5 µg/mL (≈ 0.757 µM)
Escherichia coli [2]
  Selectivity Index: 16
Escherichia coli [3]
  MIC: 0.5 µg/mL (≈ 0.757 µM)
Escherichia coli [4]
  MIC: 2 µg/mL (≈ 3.03 µM)
Escherichia coli [5]
  MIC: 0.125 µg/mL
Escherichia coli [6]
  MIC: 0.25 µg/mL
Escherichia coli [7]
  Selectivity Index: 2
Escherichia coli [8]
  MIC: 0.25 µg/mL
Escherichia coli [9]
  Selectivity Index: 2
Escherichia coli [10]
  MIC: 4 µg/mL (≈ 6.05 µM)
Escherichia coli [11]
  MIC: 1 µg/mL
Escherichia coli [12]
  Selectivity Index: 4
Escherichia coli [13]
  MIC: 1 µg/mL (≈ 1.51 µM)
Escherichia coli [14]
  MIC: 0.5 µg/mL
Escherichia coli [15]
  Selectivity Index: 2
Klebsiella pneumoniae [16]
  MIC: 1 µg/mL (≈ 1.51 µM)
Klebsiella pneumoniae [17]
  MIC: 0.5 µg/mL
Klebsiella pneumoniae [18]
  Selectivity Index: 2
Klebsiella pneumoniae [19]
  MIC: 1 µg/mL (≈ 1.51 µM)
Klebsiella pneumoniae [20]
  MIC: 0.25 µg/mL
Klebsiella pneumoniae [21]
  Selectivity Index: 4
Klebsiella pneumoniae [22]
  MIC: 1 µg/mL (≈ 1.51 µM)
Klebsiella pneumoniae [23]
  MIC: 0.5 µg/mL
Klebsiella pneumoniae [24]
  Selectivity Index: 2
Klebsiella pneumoniae [25]
  MIC: 2 µg/mL (≈ 3.03 µM)
Klebsiella pneumoniae [26]
  MIC: 0.25 µg/mL
Klebsiella pneumoniae [27]
  Selectivity Index: 8
Klebsiella pneumoniae [28]
  MIC: 1 µg/mL (≈ 1.51 µM)
Klebsiella pneumoniae [29]
  MIC: 0.5 µg/mL
Klebsiella pneumoniae [30]
  Selectivity Index: 2
Pseudomonas aeruginosa [31]
  MIC: > 64 µg/mL
Pseudomonas aeruginosa [32]
  MIC: 16 µg/mL
Pseudomonas aeruginosa [33]
  Selectivity Index: >4
Pseudomonas aeruginosa [34]
  MIC: 32 µg/mL (≈ 48.4 µM)
Pseudomonas aeruginosa [35]
  MIC: 32 µg/mL
Pseudomonas aeruginosa [36]
  Selectivity Index: 1
Pseudomonas aeruginosa [37]
  MIC: > 64 µg/mL
Pseudomonas aeruginosa [38]
  MIC: > 64 µg/mL
Pseudomonas aeruginosa [39]
  Selectivity Index: 1 - 4
Pseudomonas aeruginosa [40]
  MIC: 64 µg/mL (≈ 96.9 µM)
Pseudomonas aeruginosa [41]
  MIC: 64 µg/mL
Pseudomonas aeruginosa [42]
  Selectivity Index: 1
Pseudomonas aeruginosa [43]
  MIC: 64 µg/mL (≈ 96.9 µM)
Pseudomonas aeruginosa [44]
  MIC: 64 µg/mL
Pseudomonas aeruginosa [45]
  Selectivity Index: 1
